Source: the EternaBench riboswitch data

Tested on: MS2 coat protein
Test: apparent Kd, MS2 coat protein; higher = weaker binding; RNA-MaP array; FMN 200 µM where present
In short: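 Designs on Illumina sequencing-chip clusters, transcribed by stalled E. coli RNA polymerase, were exposed to SNAP-549-labelled MS2 coat protein in doubling steps from 0.7 or 1.5 nM up to 3 µM, without and then with constant ligand. The buffer held 100 mM Tris-HCl pH 7.5, 80 mM KCl, 4 mM MgCl2, BSA, DTT, yeast tRNA and Tween-20. Apparent Kd values are medians of filtered per-cluster binding-curve fits to green signal normalised to red-channel RNA signal and control-cluster median Fmax.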

[1] = designed as: OFF switch for flavin mononucleotide, no ligand
[2] = ligand present: flavin mononucleotide, designed as: OFF switch for flavin mononucleotide
[3] = designed as: ON switch for flavin mononucleotide, no ligand
[4] = ligand present: flavin mononucleotide, designed as: ON switch for flavin mononucleotide

Row | Sequence | apparent Kd [1] | apparent Kd [2] | apparent Kd [3] | apparent Kd [4]
1 | AUGCUGUCAGGAUAUCGUUAAUUUAGUUGUUUGUAUUAGUUCGAGAAGGGACAUGAGGAUCACCCAUGUUUGUA | 30.8 nM | 37.4 nM |  | 
2 | CCGGCUUAGGAGGAUAUGGGAGUCGAUAGACACCCAGAAGGCCUAACAUGAGGAUCACCCAUGUGUCCUACCGG | 23.4 nM | 109 nM |  | 
3 | GGACAUCCCACAGGAUAUGCUGGACUUUGUCCAGCAGAAGGGUGAAAUACAUGAGGAUCACCCAUGUGGAUGUCCAUAUUUAAU |  |  | 747 nM | 253 nM
4 | UUGGGUCGGGAGGAUAUUCGGGCCCAAGGGCUUGGAGAAGGCUCGACAUGAGGAUCACCCAUGUAAGUGUACUU | 26.4 nM | 73.3 nM |  | 
5 | CCCGGCGUGACGCUACACCGAGAGCAGGAUAUUCCGCCGUGAUCUACAUGAGGAUCACCCAUGUGGAAGAAGGGCUACACAAAA | 8.94 nM | 37.5 nM |  | 
6 | GCAGCAAUCUAAAACAUGAGGAUCACCCAUGUCGAGAGAUAUGAGGAUAUGCAUCGGAUGAAGAUGCAGAAGGCAUUGUGCUGC |  |  | 8.66 nM | 6.35 nM
7 | AUUACAUGAGGAUCACCCAUGUACAGAACGUUUCAUUACAGUGAGGAUAUACGAAAUGUAGGAGCGUAGAAGGCACUGGGUACA |  |  | 129 nM | 40.1 nM
8 | GGUGCCAUGUAGAAGGCAGAUCUGAUUCAGAUCUGAGGAUAUACAUGAGGAUCACCCAUGUGAAGGCACCGCACGAGAGUGCAA | 8.21 nM | 24 nM |  | 
9 | AUAGGACGAAACAUGAGGAUCACCCAUGUGUUAUAAUUAAUAUAGGAUAUGUUUAUACUUUUUGGGCAGAAGGAUGAUAAUGCU |  |  | 16.6 nM | 14.7 nM
10 | CGCCAGUGAGGAUAUCCAUCUGGAUCAGACUAGAUCCUGAUGGAGAAGGCACAUGAGGAUCACCCAUGUCGGCG | 18.5 nM | 19.5 nM |  | 
11 | GAGGCACAUGAGGAUCACCCAUGUGGGUAGAACAUAGGAUAUCACCAACAAAUUACCCGGUGAGAAGGAUGAUGCC |  |  | 234 nM | 57.4 nM
12 | AAAAAGUGAGGAUAUACAUGAGGAUCACCCAUGUGAAAGUCGAAAAAAAAGACAAAAAGUAGAAGGCACAAAAA | 30.7 nM | 32.7 nM |  | 
13 | GGGUACUUCGGAGGAUAUCAUGUAAAUACAUGAGGAUCACCCAUGUCGAUGGAGACAUCGGAGAUUGAGAAGGCCGAUGUACCG |  |  | 171 nM | 9.34 nM
14 | UUUUAACAUGAGGAUCACCCAUGUGAGGAUAUCGAAAUUUAUAUUUAUAUUUAUAAUACGAGAAGGCACAUUUU | 80.3 nM | 93.6 nM |  | 
15 | CAAUUUAUAACAGGAUAUGUAUUACAAAAGUUAAUAGAAGGGUUUAAUACAUGAGGAUCACCCAUGUCAUGUGUCAUAAUUACC | 36.7 nM | 29.6 nM |  | 
16 | UACGAAUACCCUCGUCGGCUGAAUCCAGAAGGACCACAUGAGGAUCACCCAUGUCGAAGAUAAAGGUAGGAUAUGGAGUGCCUA |  |  | 119 nM | 23.9 nM
17 | CACACAUGAGGAUCACCCAUGUCGUGGGCGGAAAACUGUGCACAGGAUAUGGUGAAGGCAACUCACCAGAAGGGUGGUCAGGGA |  |  | 113 nM | 55 nM
18 | AAAUAAAGUACCUAGAUAUCCUCACAUGAGGAUCACCCAUGUCAGGAUAUUUGUCCUAAAAGGACAGAGAAGGGACAAGGUAUA | 5.52 nM | 9.72 nM |  | 
19 | UUGCGGUAGGAGAAGGACAGAGGCUUAAUUACAUACAUGAGGAUCACCCAUGUAGGAUAUCCUACCUAACGCGGACUCCUCCUG | 6.82 nM | 7.25 nM |  | 
20 | UAAUUAAAUGUGAGGAUAUGCUGGUCCUUGGAUCAGCAGAAGGCACAUGAGGAUCACCCAUGUAAUUUAUUUAU | 75.2 nM | 285 nM |  | 
21 | CGAUAUUAUGUCAGGAUAUACAUUGCGAAAGCAAUGUAGAAGGGACAUGAGGAUCACCCAUGUCCUAACUAUCG | 12.5 nM | 14.2 nM |  | 
22 | ACGAAAACACAAAUGUUCCACGGUGCAGAAGGGUCCCUCACAUGAGGAUCACCCAUGUAACUCGGACAGGAUAUGCUUUUGGGA |  |  | 380 nM | 11.4 nM
23 | ACUGGUGCAGGAUAUGCAAUCGUGCUUCGGCACGUAAGAUCACAUGAGGAUCACCCAUGUAGAAGGGCACCAGU | 20.3 nM | 65.7 nM |  | 
24 | AUCAUGUAAGGAUAUCUGACAUGUGACGAAAGUCACUGUUCAGAGAAGGUACAUGAGGAUCACCCAUGUAGAAC | 72.2 nM | 133 nM |  | 

Row | Sequence | apparent Kd [1] | apparent Kd [2] | apparent Kd [3] | apparent Kd [4]
25 | UUAAAUCAUGUAGGAUAUGCAUGGCGAAGCUACGCAGAAGGACAUGAGGAUCACCCAUGUUAAAGCUACCGUAUACGGUGGCAA | 131 nM | 174 nM |  | 
26 | ACAUGAGGAUCACCCAUGUAUUUGUAGGAUAUACACAAUUCUUUAUUACUCUAAUUAAUAUGUUUGUAGAAGGACACUGCAUGA | 9.71 nM | 9.52 nM |  | 
27 | GAACGUGACAUGAGGAUCACCCAUGUUGCCUUGGCCAGGUCGUAGGAUAUCCUGAUGAUUAAUUUGGAGAAGGGCGACUGGGAG |  |  | 36.1 nM | 15.3 nM
28 | AUUAUGUCAGGAUAUCAGUAGUAAAAAAAAAAAAUUACUACUGAGAAGGGACAUGAGGAUCACCCAUGUCAAAA | 23 nM | 30.6 nM |  | 
29 | UCGUUGUCAGGAUAUCGUGUAUACAACGUUAGUUCUAUGUGCGAGAAGGGACAUGAGGAUCACCCAUGUUACGU | 69.2 nM | 213 nM |  | 
30 | AAAAGACAUGAGGAUCACCCAUGUCUUCGGACAUGAGGAUAUGUACAGACUUCGGUCUGUACAGAAGGCAUGUAAA |  |  | 42.9 nM | 17 nM
31 | AGCUACGUUUCGUAGCAGCUAGGUGAGGAUAUUCAAAUUUUCACAUGAGGAUCACCCAUGUAUGUGAAGAAGGCGCCUAGAAAG |  |  | 9.58 nM | 5.44 nM
32 | AUCGGCAACACCAUGGUGGAUCCUGAGGAUAUGAAAAGCUACAUGAGGAUCACCCAUGUCCCGCGUCAGAAGGCAGGUUUGAUC |  |  | 138 nM | 17 nM
33 | CACGUCCACACAGGAUAUGCUGGACUUUGUCCAGCAGAAGGGUGACAUGAGGAUCACCCAUGUAAAAGGACGUGUAUAUUUAAU |  |  | 819 nM | 62.1 nM
34 | AGAGCCUCGUGAGGAUAUACAUGAGGAUCACCCAUGUAAAUGAAAGAUACGUCGAAACGACGAAUGUAGAAGGCACGAGGCUCA | 17.8 nM | 65.9 nM |  | 
35 | GCCAUCGCAUGAGGAUAUGCUCCCGUUUCGGGAGCAGAAGGCAUGUCAAAAGACAUGAGGAUCACCCAUGUAGUUAAGAUGGCA |  |  | 122 nM | 7.89 nM
36 | UGGUACUAGGGAGGAUAUGGGAAGAUACAUGAGGAUCACCCAUGUUUAAGACUGCCGAGAGGCAACUAGAAGGCCCUAGUACCU |  |  | 624 nM | 27.4 nM
37 | GUGCCUUGGGAGAAGGCAGUAUGCAAAGCAUUCUGAGGAUAUCCAUACCGGAAACGGACAUGAGGAUCACCCAUGUGGCACAAA |  |  | 18.5 nM | 7.52 nM
38 | CUAUUACGAGGAUAUGAUUUAAAUAACAUGAGGAUCACCCAUGUUUUUACGUUAUUUUAUUUAGAAGGCGUAUAGU | 41.8 nM | 31 nM |  | 
39 | GGACAUGUCGUUUACAUGAGGAUCACCCAUGUCGAUGGACAUGAGGAUAUCGAUACAAAUUGUAUCGAGAAGGCAUGCAUGUCC |  |  | 40.8 nM | 18.5 nM
40 | GCGAUUUUUAGAUUUUAAUAAUUUACAGAAGGUGAUAUACUUACAUGAGGAUCACCCAUGUUAUUCAAGGAUAUGUAGAUACUC |  |  | 308 nM | 31 nM
41 | UGGUUGUGUGUUAGGAUAUGGUUUGGUGUUUCGGGCUAGAAGGGACAUGAGGAUCACCCAUGUGGCUGGCGGGU | 72.6 nM | 58.1 nM |  | 
42 | UUAUAUAGAGUGAGGAUAUGCUGGUCCUUGGAUCAGCAGAAGGCACAUGAGGAUCACCCAUGUAAUAUAUUAUU | 22 nM | 38.2 nM |  | 
43 | AAAAAGUCAGGAUAUGUCAAAAGUCACAAAAGUGACAAAAGACAGAAGGGACAUGAGGAUCACCCAUGUAAAAA | 29 nM | 46.4 nM |  | 
44 | GCAGAUCAAGUGAGGAUAUCGUCUACCUCGGUAGUCGAGAAGGCACAUGAGGAUCACCCAUGUGAUUGAUCUGC | 18.5 nM | 25.9 nM |  | 
45 | CACCGUUACAGAGGAUAUGACACAUGAGGAUCACCCAUGUAAUAAAUGAGAAUUUCGAAUGUAACUCAGAAGGCUGGAAUCGGC | 30.5 nM | 52.8 nM |  | 
46 | GUGGUACAUGAGGAUCACCCAUGUGUGGGCGCAUGAGGAUAUGUCAGUCCCUGAAGUACGAUAGAAGGCAUGGUGA |  |  | 201 nM | 302 nM
47 | AGUAUGCACGCAGGAUAUACAUGAGGAUCACCCAUGUGGAACAGUGUAGUACUAGUUGAUCCUCAGUAGAAGGGCGGUCAAAUA | 47.8 nM | 42.7 nM |  | 
48 | CCUAUACAUGAGGAUCACCCAUGUCAGGAUAUGGACAGCUACGUCAUAGGACGUAGCACCAGAAGGGACUGGCA | 50.1 nM | 130 nM |  | 
